Bioassay records from PubChem BioAssay.
PTK2B oligo ant: antagonists of human Pyk2 oligomerization; Q14289; Q293 cells, Pyk2 FERM NanoBiT luminescence; stronger effect = lower value; z-score (the deposit names both 25 µM and 10 µM); actives 0.83% (n = 99,000);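 active = Z-score of -3 or lower, scaled per plate to the spread of control and sample wells; inactive = z-score above -3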;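 note: negative z-score means lost luminescence so less FERM oligomerization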
Target sequence (Q14289 whole entry, looked up): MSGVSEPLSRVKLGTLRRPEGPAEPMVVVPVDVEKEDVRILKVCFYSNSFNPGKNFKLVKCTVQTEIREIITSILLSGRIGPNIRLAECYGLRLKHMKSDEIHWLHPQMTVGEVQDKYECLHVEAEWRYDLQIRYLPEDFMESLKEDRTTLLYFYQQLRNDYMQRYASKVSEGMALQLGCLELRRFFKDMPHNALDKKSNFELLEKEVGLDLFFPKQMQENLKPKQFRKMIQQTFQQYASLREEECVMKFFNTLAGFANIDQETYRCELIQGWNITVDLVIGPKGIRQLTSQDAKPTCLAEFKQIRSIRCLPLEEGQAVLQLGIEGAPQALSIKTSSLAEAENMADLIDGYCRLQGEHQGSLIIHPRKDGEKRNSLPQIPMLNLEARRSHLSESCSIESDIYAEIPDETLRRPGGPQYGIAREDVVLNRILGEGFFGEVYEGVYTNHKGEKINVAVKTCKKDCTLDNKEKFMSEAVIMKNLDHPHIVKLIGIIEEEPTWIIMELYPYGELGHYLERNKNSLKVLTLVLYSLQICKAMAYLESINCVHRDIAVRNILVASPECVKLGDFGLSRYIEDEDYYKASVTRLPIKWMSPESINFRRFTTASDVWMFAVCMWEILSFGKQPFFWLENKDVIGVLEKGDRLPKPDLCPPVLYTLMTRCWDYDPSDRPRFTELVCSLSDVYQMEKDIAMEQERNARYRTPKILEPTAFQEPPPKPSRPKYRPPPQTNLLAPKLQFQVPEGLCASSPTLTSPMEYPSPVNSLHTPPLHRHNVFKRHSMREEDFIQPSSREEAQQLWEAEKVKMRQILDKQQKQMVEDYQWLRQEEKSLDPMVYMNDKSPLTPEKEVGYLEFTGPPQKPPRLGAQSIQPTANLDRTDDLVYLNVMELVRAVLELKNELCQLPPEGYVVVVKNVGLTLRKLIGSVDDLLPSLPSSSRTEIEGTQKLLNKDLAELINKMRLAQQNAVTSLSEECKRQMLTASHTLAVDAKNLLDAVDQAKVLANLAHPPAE
HUVEC prolif 384: inhibitors of human endothelial cell proliferation; actives 1.1% (n = 86,000); AID 648; viability, % at 10 µM (by protocol); HUVEC proliferation, CellTiter-Glo luminescence, 72 h; stronger effect = lower value;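 active = viability at or below 30%; inactive = viability above 30%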;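 note: 100% = median luminescence of DMSO-only cell control wells on each plate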
MT1-MMP txn act: activates MT1-MMP transcription; AID 750; activation factor at 10 µM; actives 0.16% (n = 86,000); HT1080 MT1-MMP promoter luciferase reporter, luminescence, overnight; stronger effect = higher value;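 active = activation factor of at least 2 for MT1-MMP transcription at 10 µM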
Jurkat viability: cytotoxicity toward Jurkat cells; Jurkat E6.1 viability, ATP luminescence, 48 h; inhibition, % at 4 µM; actives 1.2% (n = 56,000); AID 463;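 active = inhibition above the mean inhibition of all tested compounds plus 3 SD, cut at about 28% in these data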
H69AR growth 86K: blocks growth of human H69AR lung tumor cells. H69AR lung tumor viability, ATP luminescence, 72 h; stronger effect = lower value. viability, % at 10 µM. actives 6% (n = 85,000);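 active = viability at or below 40%; inactive = viability above 40%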;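 note: multidrug resistant small cell line overexpressing MRP-1 efflux transporter; 100% = mean luminescence of untreated control wells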
Fibroblast inh: blocks proliferation of human lung fibroblasts; AID 719; viability, % at 10 µM; LL 47 human lung fibroblast viability, ATP luminescence; stronger effect = lower value; actives 1.1% (n = 85,000);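 active = viability at or below 50% in the single dose screen; inactive = viability above 50%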;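 note: compound exposure lasted 72 h before the ATP readout; 100% = median luminescence of untreated cell-only wells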
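Material: Human LL 47 lung fibroblast cells | Input: 1,150 cells/well | Buffer or medium: IMEM plus 15% FBS | Compound dosing: 0.1% DMSO in all compound wells | Times: Overnight cell rest, 72 h compound treatment at 37 °C | Signal: CellTiter-Glo luminescence measuring cellular ATP | Measure: % viability versus median cells-only luminescence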
* hit, by the source's call; x = no result given. A selection: hits, their analogues and other compounds. The true share with any hit is near 5.9%.

SMILES | PTK2B oligo ant | HUVEC prolif 384 | MT1-MMP txn act | Jurkat viability | H69AR growth 86K | Fibroblast inh
COc1cc2nc(N3CCN(C(=O)C4COc5ccccc5O4)CC3)nc(N)c2cc1OC (centres undefined) | x | 62 | x | x | 29* | 99
COc1ccc(S(=O)(=O)N[C@@H](Cc2ccc(Cl)cc2)C(=O)N2CC[C@@]3(O)CCCC[C@H]3C2)cc1 | -0.08 | 102 | 1.1 | x | 58 | 94
COC(=O)C1=C(O)/C(=C\c2ccc(CNC(=O)C(=O)Nc3ccc(C)c(C)c3)o2)N=C1C | 0.35 | 19* | 1.1 | x | 40* | 89
COc1ccc(OC)c(Nc2ncnc3c2cnn3-c2cccc(C)c2)c1 | -1 | 51 | 1.1 | x | 23* | 61
O=C(Nc1ccc(CN2CCOCC2)cc1)c1ccc(-c2cc(Cl)ccc2Cl)o1 | -1.5 | 40 | 1 | x | 21* | 93
CCOC(=O)C1=C(N)n2c(s/c(=C\c3ccco3)c2=O)=C(C(=O)OC(C)C)C1c1ccco1 (centres undefined) | 0.12 | x | 1 | x | x | x
O=C(c1ccco1)N1CCN(c2ncnc3scc(-c4ccccc4)c23)CC1 | -2.1 | 100 | 1.2 | x | 40* | 113
COc1ccccc1-c1c(C)nn2c(N3CCC(C(N)=O)CC3)cc(C)nc12 | x | 101 | x | x | 83 | 98
CC(C)(C)NC(=O)CSC(=Nc1ccc(F)cc1)NC#N | 1.4 | 88 | 1.1 | x | 87 | 94
COc1ccc(-c2nnc(SCC(=O)N3CCCC3)o2)cc1OC | x | 96 | 1.2 | 0 | 99 | 100
COc1cc(/C=C/C(=O)c2c(O)cc(C)oc2=O)cc(OC)c1O | -0.45 | 79 | 1.1 | x | 25* | 70
O=C(Nc1ccc(Cl)cc1)N1CCCN(Cc2ccccc2F)C1 | 0.66 | 91 | 1.1 | x | 77 | 93
COc1ccc(-n2nnnc2S(=O)(=O)CC(=O)N2CCCCC2)cc1 | x | 69 | 0.3 | 23 | 2.0* | 33*
COc1ccc(N(CC(=O)NN=C2CCCC2)S(=O)(=O)c2ccccc2)cc1Cl | -0.65 | x | x | x | x | x
O=C1C(Cl)=C(N2CCN(Cc3ccccc3)CC2)C(=O)N1c1ccccc1 | 0.9 | 93 | 1.2 | 4 | 39* | 98
O=S(=O)(Nc1cccc2ncccc12)c1cccs1 | -1.8 | x | 0.1 | 76* | x | x
COc1ccc(OC)c(NC(=O)C2CC(C)=C(C)CC2C(=O)O)c1 (centres undefined) | -0.28 | 103 | 0.9 | -5 | 91 | 96
C=C(C)c1cccc(C(C)(C)NC(=O)N2CCCCC2CC)c1 (centres undefined) | 0.54 | x | x | x | x | x
COc1cc(OC)c(C#N)c(S(=O)(=O)Cc2ccccc2)c1 | -1 | 95 | 1 | x | 77 | 92
CCc1ccccc1N1CSC2=C(C#N)C(c3ccccc3F)CC(=O)N2C1 (centres undefined) | x | 82 | 1 | -6 | 29* | 97
Cc1cc2c3nonc3ccc2n1-c1ccccc1 | -0.84 | x | x | x | x | x
Clc1ccc(Nc2ccc(-n3ccnc3)nn2)cc1Cl | -0.08 | x | x | x | x | x
C=CCn1c(SCc2c(C)noc2C)nc2ccccc2c1=O | 0.05 | 46 | 0.4 | x | 20* | 43*
COc1ccc(CN(C(=O)c2cccs2)C(C(=O)NC2CCCCC2)c2ccc3ncccc3c2)cc1 (centres undefined) | -3.1* | x | x | x | x | x
CC(C)(C)C1=C(C#N)C(c2cc3c(cc2Br)OCO3)C(C#N)=C(N)O1 (centres undefined) | 0.53 | 81 | 1.1 | 0 | 46 | 85
SMILES | PTK2B oligo ant | HUVEC prolif 384 | MT1-MMP txn act | Jurkat viability | H69AR growth 86K | Fibroblast inh
O=C(Nc1ccccc1)c1ccc(F)c(S(=O)(=O)N2CCOCC2)c1 | 0.84 | 99 | 1.1 | 0 | 81 | 91
CCOC(=O)C1=C(CSc2nc3c(cc2C#N)CN(C)CC3)OC(N)=C(C#N)C1c1ccc(Cl)cc1 (centres undefined) | -0.12 | 88 | 1.1 | x | 36* | 103
CCCn1c2ccc(/C(C)=N\O)cc2c2cc(/C(C)=N/O)ccc21 | -1.3 | 83 | 1.2 | x | 27* | 90
C=C(C)c1cccc(C(C)(C)NC(=O)N2CCN(CC(N)=O)CC2)c1 | 0.93 | 98 | 1.1 | 8 | 85 | 105
CCn1c(SCc2nnc(-c3ccccc3)o2)nnc1-c1ccc(S(=O)(=O)N2CCCC2)cc1 | -0.34 | 96 | 1.2 | 9 | 91 | 98
C/C(N)=C(/C#N)C(=O)CSc1nnc(NC(C)C)s1 | 0.43 | 107 | 1.5 | -7 | 104 | 98
O=C(Nc1ccc(N2CCOCC2)cc1)c1ccncc1 | 1.4 | 105 | 1.7 | x | 116 | 102
Cc1nc2ccccn2c1/C(O)=C1\C(=O)C(=O)N(CCCN(C)C)C1c1ccc(Cl)cc1 (centres undefined) | x | 95 | 1.2 | -1 | 107 | 100
CCCC1=Nc2cc(C(=O)NCCCOC(C)C)ccc2Sc2ccccc21 | -0.44 | 43 | 1.2 | x | 16* | 50
COc1ccc(C(=O)N/C(N)=N/c2nc3ccccc3o2)cc1 | 2.2 | 86 | 1.1 | x | 19* | 97
CN1CCN(c2ccccc2NC(=O)c2ccc(-c3ccc(Cl)cc3Cl)o2)CC1 | -0.59 | 5.8* | 1.1 | x | 32* | 94
COc1cc2[nH]c3c(N4CCN(c5ccc(Cl)cc5)CC4)ncnc3c2cc1OC | -3.2* | 50 | 1.1 | 12 | 6.9* | 77
O=C(CSc1nnc(-c2ccc(F)cc2)o1)Nc1ccccc1N1CCOCC1 | 0.23 | 115 | 1.3 | x | 87 | 107
Cc1ccccc1C(=O)N1CCN(c2ccccn2)CC1 | 1.4 | 108 | 1 | x | 96 | 108
COc1ccc(OC)c(-c2nc(C(N)=O)c3[nH]c(=O)n(-c4ccc(F)cc4)c3n2)c1 | x | 93 | 1.1 | -3 | 90 | 86
Cc1ccc(OC(=S)Nc2ccc(O)cc2)cc1 | 1.1 | 70 | 1.1 | x | 15* | 97
O=C1c2sc3nc4ccccc4n3c2C(=O)N1c1ccccc1Cl | 0.86 | 72 | 1 | -3 | 2.9* | 71
CC(C)Oc1ccc(C2CC(=O)N(c3ccccc3)C2=O)cc1 (centres undefined) | -1.3 | 89 | 1.3 | x | 96 | 95
N#Cc1c(NC(=O)c2cccnc2)sc2c1CCC2 | 0.01 | 54 | 1 | x | 21* | 75
O=c1[nH]c2ccc(S(=O)(=O)N3CCCCC3)cc2[nH]c1=O | -1 | 99 | 1.2 | x | 93 | 95
Cc1ccc2[nH]c(=O)c(CN(Cc3ccco3)C(=O)c3ccncc3)cc2c1 | -0.2 | 58 | 1.1 | 40* | 23* | 83
Oc1c(CN2CCN(c3ccccn3)CC2)cc(Cl)c2cccnc12 | 1.1 | 60 | 0.8 | 45* | 0.1* | 34*
O=S(=O)(C/C(=C/CO)S(=O)(=O)c1ccccc1)c1ccccc1 | -0.78 | x | 0.6 | 98* | x | x
